Data reported in ChEMBL document CHEMBL1123228, “Enantiomers of 3-(3,4-dihydroxyphenyl)- and 3-(3-hydroxyphenyl)-N-n-propylpiperidine: central pre- and postsynaptic dopaminergic effects and pharmacokinetics” (J Med Chem, 1986).

Tests used:
Rattus norvegicus [1] = experiment: Level of compound in rat striatum by pretreatment of tropolone (50 mg/kg, ip, 30min) at dose 40 umol/kg; type: functional, organism-based
In short: (§1)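 Female Wistar rats (170–200 g), compound sc in saline (1 mL/kg), killed 60 min later, with or without tropolone (50 mg/kg ip) before dosing. Striatum, cerebellum and cortex were extracted in perchloric acid, cleaned on Sephadex G10 and analysed by HPLC-ECD (pH 4.0, 15% methanol, 600 mV). Recovery-corrected, n = 3.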

Rattus norvegicus [2] = experiment: Level of compound in rat cortex by pretreatment of tropolone (50 mg/kg, ip, 30min) at dose 40 umol/kg; type: functional, organism-based; in short: as §1
Rattus norvegicus [3] = experiment: Level of compound in rat cortex in the absence of tropolone at dose 8 umol/kg; type: functional, organism-based; in short: as §1
Rattus norvegicus [4] = experiment: Level of compound in rat cerebellum by pretreatment of tropolone (50 mg/kg, ip, 30min) at dose 8 umol/kg; type: functional, organism-based; in short: as §1
Rattus norvegicus [5] = experiment: Level of compound in rat striatum at dose 8 umol/kg; type: functional, organism-based; in short: as §1
Rattus norvegicus [6] = experiment: Level of compound in rat striatum by pretreatment of tropolone (50 mg/kg, ip, 30min) at dose 8 umol/kg; type: functional, organism-based; in short: as §1
Rattus norvegicus [7] = experiment: Presynaptic activity at the level of DA metabolism was determined at dose 45 umol/kg on striatal level of HVA; type: functional
In short: (§2)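 Female Wistar rats given 45 μmol/kg sc; striatal DOPAC and HVA measured by HPLC with electrochemical detection, compared with saline controls by Student's t test.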

Rattus norvegicus [8] = experiment: Level of compound in rat cortex at dose 8 umol/kg; type: functional, organism-based; in short: as §1
Rattus norvegicus [9] = experiment: Level of compound in rat cerebellum at dose 40 umol/kg; type: functional, organism-based; in short: as §1
Rattus norvegicus [10] = experiment: Level of compound in rat striatum in the absence of tropolone at dose 40 umol/kg; type: functional, organism-based; in short: as §1
Rattus norvegicus [11] = species: Rattus norvegicus; experiment: Maximal cAMP production in rat striatal homogenates.; type: functional
In short: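 cAMP formation in rat striatal homogenates was read with an automated adenylate cyclase assay.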

[12] = Michaelis-Menten constant was measured against adenylate cyclase stimulation of cAMP formation in striatal homogenates; type: ADME, tissue-based; settings: tissue homogenate
Rattus norvegicus [13] = experiment: Motor activity effect in reserpinized rat with tropolone pretreatment at 5 umol/kg, sc expressed as accumulation counts 0-30 min after treatment; type: functional
In short: (§3)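 Male Sprague-Dawley rats given reserpine 5 mg/kg ip 18 h before; some also given tropolone 50 mg/kg 30 min before. Compound given sc in the neck, or ip where stated. Locomotion recorded by photocell motility meters, one rat per cage, as accumulated counts over 0–30 min, mean ± SEM.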

Rattus norvegicus [14] = experiment: Level of compound in rat cortex by pretreatment of tropolone (50 mg/kg, ip, 30min) at dose 8 umol/kg; type: functional, organism-based; in short: as §1
Rattus norvegicus [15] = experiment: Level of compound in rat cerebellum in the absence of tropolone at dose 40 umol/kg; type: functional, organism-based; in short: as §1
Rattus norvegicus [16] = species: Rattus norvegicus; experiment: Dopa accumulation was evaluated in corpus striatum of male Sprague-Dawley rat; type: functional
In short: (§4)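 Male Sprague-Dawley rats, 200–300 g; drug in saline given sc after NSD 1015 decarboxylase inhibition; Dopa measured by HPLC with electrochemical detection. Dose-response curves from four to six dose levels per substance and brain area; ED50 estimated as the dose giving half-maximal decrease of Dopa level.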

Rattus norvegicus [17] = experiment: Level of compound in rat cerebellum by pretreatment of tropolone (50 mg/kg, ip, 30min) at dose 40 umol/kg; type: functional, organism-based; in short: as §1
[18] = Ratio of Vmax/Km was measured; type: ADME
In short: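 Crude COMT from rat liver (KCl homogenate, 105000g supernatant). Incubated at 37 °C in 50 mM phosphate buffer pH 7.4 with 10 mM MgCl2, S-adenosyl-L-methionine ([…] as printed), and substrate at 0.1–0.00125 mM (final concentrations), 15 min. Stopped with perchloric acid; the O-methylated product was measured by HPLC-electrochemical detection. Km and Vmax from Lineweaver-Burk plots of four experiments, each concentration run in triplicate.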

Rattus norvegicus [19] = experiment: Level of compound in rat cortex in the absence of tropolone at dose 40 umol/kg; type: functional, organism-based; in short: as §1
Rattus norvegicus [20] = experiment: Presynaptic activity at the level of DA metabolism was determined at dose 45 umol/kg on striatal level of DOPAC; type: functional; in short: as §2
Rattus norvegicus [21] = experiment: Motor activity effect in reserpinized rat at 50 umol/kg, sc expressed as accumulation counts 0-30 min after treatment; type: functional; in short: as §3
Rattus norvegicus [22] = species: Rattus norvegicus; experiment: Dopa accumulation was evaluated in limbic system of male Sprague-Dawley rat; type: functional; in short: as §4
D(1A) dopamine receptor = D(1A) dopamine receptor (Rattus norvegicus, UniProt P18901); experiment: In vitro affinity against Dopamine receptor D1 using [3H]SCH-23390 radioligand in rat striatal homogenate.
D(2) dopamine receptor = D(2) dopamine receptor (Rattus norvegicus, UniProt P61169); experiment: In vitro affinity against Dopamine receptor D2 using [3H]DP-5,6-ADTN radioligand in rat striatal homogenate.
[23] = test system: catechol-O-methyl transferase; experiment: Michaelis-Menten constant was measured for O-methylation (probably meta) by catechol-O-methyl transferase; type: ADME
In short: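 Crude rat liver COMT (105000g supernatant) at 37°C for 15 min with 0.1–0.00125 mM substrate, S-adenosyl-L-methionine, 10 mM MgCl2 and 50 mM phosphate pH 7.4 (final). Reaction stopped with perchloric acid; O-methyl product measured by HPLC-ECD. Km from Lineweaver-Burk plots, four experiments, each concentration in triplicate.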

Rattus norvegicus [24] = experiment: Level of compound in rat cortex at dose 40 umol/kg; type: functional, organism-based; in short: as §1
Rattus norvegicus [25] = experiment: Level of compound in rat striatum at dose 40 umol/kg; type: functional, organism-based; in short: as §1
Rattus norvegicus [26] = experiment: Level of compound in rat cerebellum at dose 8 umol/kg; type: functional, organism-based; in short: as §1
Rattus norvegicus [27] = experiment: Level of compound in rat cerebellum in the absence of tropolone at dose 8 umol/kg; type: functional, organism-based; in short: as §1
Rattus norvegicus [28] = experiment: Level of compound 5 in rat cortex at dose 45 umol/kg administered intraperitoneally; type: functional, organism-based
In short: (§5)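 Female Wistar rats (170–200 g) given 45 μmol/kg ip or sc, killed 60 min later. Striatum, cerebellum and cortex were frozen and homogenised in 0.1 M perchloric acid, purified on Sephadex G10 and analysed by HPLC-ECD. O-methyl metabolite was read at 27% methanol and 750 mV. Values pmol/g tissue, n = 3.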

Rattus norvegicus [29] = experiment: Level of compound in rat cortex at dose 45 umol/kg administered intraperitoneally; type: functional, organism-based; in short: as §5
Rattus norvegicus [30] = experiment: Level of compound in rat intraperitoneally; type: functional, organism-based
Rattus norvegicus [31] = experiment: Level of compound in rat striatum at dose 45 umol/kg administered subcutaneously.; type: functional, organism-based; in short: as §5
Rattus norvegicus [32] = experiment: Motor activity effect in reserpinized rat at 13 umol/kg, sc expressed as accumulation counts 0-30 min after treatment; type: functional
Rattus norvegicus [33] = experiment: Level of compound 5 in rat cerebellum at dose 45 umol/kg administered subcutaneously; type: functional, organism-based; in short: as §5
Rattus norvegicus [34] = experiment: Level of compound 5 in rat intraperitoneally; type: functional, organism-based; in short: as §5
Rattus norvegicus [35] = experiment: Level of compound 5 in rat striatum at dose 45 umol/kg administered subcutaneously; type: functional, organism-based; in short: as §5
Rattus norvegicus [36] = experiment: Level of compound 5 in rat cerebellum at dose 45 umol/kg administered intraperitoneally; type: functional, organism-based; in short: as §5
Rattus norvegicus [37] = experiment: Level of compound in rat cerebellum at dose 45 umol/kg administered intraperitoneally; type: functional, organism-based; in short: as §5
Rattus norvegicus [38] = experiment: Level of compound in rat cerebellum at dose 45 umol/kg administered subcutaneously; type: functional, organism-based; in short: as §5
Rattus norvegicus [39] = experiment: Level of compound 5 in rat cortex at dose 45 umol/kg administered subcutaneously; type: functional, organism-based; in short: as §5
Rattus norvegicus [40] = experiment: Level of compound in rat cortex at dose 45 umol/kg administered subcutaneously; type: functional, organism-based; in short: as §5
Rattus norvegicus [41] = experiment: Motor activity effect in reserpinized rat at 213 umol/kg, sc expressed as accumulation counts 0-30 min after treatment; type: functional
Rattus norvegicus [42] = experiment: Level of compound in rat striatum at dose 45 umol/kg administered subcutaneously; type: functional, organism-based; in short: as §5
Rattus norvegicus [43] = experiment: Motor activity effect in reserpinized rat with tropolone pretreatment at 10 umol/kg, ip expressed as accumulation counts 0-30 min after treatment; type: functional; in short: as §3
Rattus norvegicus [44] = experiment: Motor activity effect in reserpinized rat with tropolone pretreatment at 50 umol/kg, ip expressed as accumulation counts 0-30 min after treatment; type: functional; in short: as §3

Chain of D(1A) dopamine receptor (P18901 whole entry): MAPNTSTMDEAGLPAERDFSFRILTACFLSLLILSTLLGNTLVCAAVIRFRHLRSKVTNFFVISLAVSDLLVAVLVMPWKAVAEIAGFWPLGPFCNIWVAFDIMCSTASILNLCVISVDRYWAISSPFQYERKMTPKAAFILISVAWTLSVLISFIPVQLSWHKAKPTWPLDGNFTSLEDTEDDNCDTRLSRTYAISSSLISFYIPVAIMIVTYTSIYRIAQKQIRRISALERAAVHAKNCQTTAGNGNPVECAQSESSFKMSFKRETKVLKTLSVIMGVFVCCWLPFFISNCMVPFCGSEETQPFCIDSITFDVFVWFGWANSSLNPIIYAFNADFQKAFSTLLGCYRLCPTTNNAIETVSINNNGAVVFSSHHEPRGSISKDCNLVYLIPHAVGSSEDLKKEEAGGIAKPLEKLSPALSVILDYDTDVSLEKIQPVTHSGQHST
Chain of D(2) dopamine receptor (P61169 whole entry): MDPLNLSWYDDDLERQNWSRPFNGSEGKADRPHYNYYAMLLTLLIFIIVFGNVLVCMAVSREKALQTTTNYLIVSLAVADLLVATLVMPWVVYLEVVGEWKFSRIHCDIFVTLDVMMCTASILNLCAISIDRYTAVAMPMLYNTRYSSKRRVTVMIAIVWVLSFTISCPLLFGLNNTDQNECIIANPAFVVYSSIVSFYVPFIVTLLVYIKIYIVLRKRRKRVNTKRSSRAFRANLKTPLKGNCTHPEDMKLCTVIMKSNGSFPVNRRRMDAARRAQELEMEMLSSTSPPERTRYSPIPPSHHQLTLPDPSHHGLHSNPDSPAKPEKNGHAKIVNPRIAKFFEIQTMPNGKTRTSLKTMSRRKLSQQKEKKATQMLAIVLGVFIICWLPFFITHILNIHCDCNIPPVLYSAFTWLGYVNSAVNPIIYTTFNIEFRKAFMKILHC

Compound `CCCN1CCC[C@H](c2ccc(O)c(O)c2)C1` has a Level (Rattus norvegicus [1]) of 5850 pmol/g, a Level (Rattus norvegicus [2]) of 8470 pmol/g and a Level (Rattus norvegicus [3]) of 18 pmol/g. It also gave a Level (Rattus norvegicus [4]) of 1910 pmol/g, a Level (Rattus norvegicus [5]) of 1620 pmol/g and a Level (Rattus norvegicus [6]) of 1380 pmol/g. For the same compound, the Control (Rattus norvegicus [7]) was 49%, the Level (Rattus norvegicus [8]) was 2750 pmol/g and the Level (Rattus norvegicus [9]) was 4340 pmol/g. For the same compound, the Level (Rattus norvegicus [10]) was 112 pmol/g, the Production (pM (mg of protein)-1) (Rattus norvegicus [11]) was 46 and the Km [12] was 65 µM. For the same compound, the Motor activity (Rattus norvegicus [13]) was 20, the Level (Rattus norvegicus [14]) was 2050 pmol/g and the Level (Rattus norvegicus [15]) was 150 pmol/g. The ED50 (Rattus norvegicus [16]) was 7 µmol/kg, the Level (Rattus norvegicus [17]) was 7200 pmol/g and the Ratio [18] was 346. For the same compound, the Level (Rattus norvegicus [19]) was 227 pmol/g, the Control (Rattus norvegicus [20]) was 65% and the Motor activity (Rattus norvegicus [21]) was 24. It also gave an ED50 (Rattus norvegicus [22]) of 6.2 µmol/kg, a Ki (D(1A) dopamine receptor) of 57.8 µM and a Ki (D(2) dopamine receptor) of 0.011 µM. The Km [23] was 121 µM, the Level (Rattus norvegicus [24]) was 9540 pmol/g and the Level (Rattus norvegicus [25]) was 6000 pmol/g. The Level (Rattus norvegicus [26]) was 1550 pmol/g and the Level (Rattus norvegicus [27]) was 22 pmol/g.
Compound `CCCN1CCC[C@H](c2cccc(O)c2)C1` has a Level (Rattus norvegicus [28]) of 243 pmol/g, a Level (Rattus norvegicus [29]) of 7410 pmol/g and a Level (Rattus norvegicus [30]) of 7040 pmol/g. The Control (Rattus norvegicus [7]) was 32%, the ED50 (Rattus norvegicus [16]) was 1.3 µmol/kg and the Level (Rattus norvegicus [31]) was 17600 pmol/g. For the same compound, the Motor activity (Rattus norvegicus [32]) was 78, the Control (Rattus norvegicus [20]) was 50% and the Level (Rattus norvegicus [33]) was 114 pmol/g. The ED50 (Rattus norvegicus [22]) was 1 µmol/kg, the Level (Rattus norvegicus [34]) was 151 pmol/g and the Level (Rattus norvegicus [35]) was 93 pmol/g. It also gave a Level (Rattus norvegicus [36]) of 98 pmol/g, a Level (Rattus norvegicus [37]) of 4910 pmol/g and a Level (Rattus norvegicus [38]) of 15200 pmol/g. For the same compound, the Level (Rattus norvegicus [39]) was 211 pmol/g and the Level (Rattus norvegicus [40]) was 18300 pmol/g.
`CCCN1CCC[C@@H](c2cccc(O)c2)C1` [PRECLAMOL] gave a Level (Rattus norvegicus [28]) of 280 pmol/g, a Motor activity (Rattus norvegicus [41]) of 12 and a Level (Rattus norvegicus [42]) of 20300 pmol/g. The Level (Rattus norvegicus [29]) was 5790 pmol/g, the Level (Rattus norvegicus [30]) was 5380 pmol/g and the Control (Rattus norvegicus [7]) was 123%. The Motor activity (Rattus norvegicus [43]) was 23, the ED50 (Rattus norvegicus [16]) was 1.7 µmol/kg and the Control (Rattus norvegicus [20]) was 118%. The Level (Rattus norvegicus [33]) was 174 pmol/g, the ED50 (Rattus norvegicus [22]) was 0.8 µmol/kg and the Level (Rattus norvegicus [34]) was 174 pmol/g. For the same compound, the Level (Rattus norvegicus [35]) was 89 pmol/g, the Motor activity (Rattus norvegicus [44]) was 77 and the Level (Rattus norvegicus [36]) was 104 pmol/g. For the same compound, the Level (Rattus norvegicus [37]) was 3430 pmol/g, the Level (Rattus norvegicus [38]) was 16100 pmol/g and the Level (Rattus norvegicus [39]) was 243 pmol/g. For the same compound, the Level (Rattus norvegicus [40]) was 21100 pmol/g.
